This is an account of results in ChEMBL document CHEMBL3877283, “Antitubercular activity of 1,2,3-triazolyl fatty acid derivatives” (Eur J Med Chem, 2017).

Series [1] deals with Mycobacterium tuberculosis. In words: Antimycobacterial activity against Mycobacterium tuberculosis H37Rv measured after 5 days by MTT dye based two-fold microdilution method. Type of series: functional. Particulars: 120 h. In short, it runs like this:
(§1)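 Two-fold serial dilution in 96-well plates in Middlebrook 7H9 with 10% ADS and 1% glycerol (7H9-ADS-G). DMSO stocks were diluted to a top concentration of 100 μg/mL and down to 0.8 μg/mL, run in duplicate. Wells received mid-log bacilli in 7H9-ADS-G, incubated 5 days at 37 °C, then MTT for 24 h. MIC is the lowest concentration blocking yellow-to-purple change. Rifampicin was the control.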
On the technique in general: Tetrazolium assays rely on reduction of a dye to a coloured formazan, in cell work by metabolically active cells.

A short description of series [2]: Cytotoxicity against African green monkey Vero cells at 4.75 ug/ml measured after 48 hrs by neutral red assay. Type of series: toxicity, cell-based. To be noted: chlorocebus sabaeus. In short, it runs like this: (§2)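 Vero (African green monkey kidney) cells were seeded at 25,000 cells/well and grown 24 h. Compounds were then added, with DMSO as vehicle control and doxorubicin as positive control, and incubated 48 h. Viable cells were counted by neutral red uptake. Highest concentration tested was 4.75 μg/mL. IC50 was read from logarithmic plots of growth inhibition versus concentration.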

Series [3] in a line: Therapeutic index, ratio of IC50 for cytotoxicity against African green monkey Vero cells to MIC for antimycobacterial activity against Mycobacterium tuberculosis H37Rv. Type of series: cell-based. Particulars: read-out: TI. In short, it runs like this: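 Vero cells were seeded at 25,000/well, grown 24 h, then exposed to compound for 48 h, with a maximum of 4.75 μg/mL and DMSO as vehicle. Viability was read by neutral red uptake. IC50 came from log plots of growth inhibition versus concentration. The index is cytotoxic IC50 divided by MIC against H37Rv from the MTT microdilution assay.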

Series [4] concerns Mycobacterium tuberculosis. Description: Inhibition of Mycobacterium tuberculosis InhA assessed as remaining activity at 20 uM using trans-2-dodecenoyl-coenzyme A as substrate relative to control. The gist of the method: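 Wild-type InhA (100 nM) started the reaction with 25 μM trans-2-dodecenoyl-CoA, 250 μM NADH and 20 μM inhibitor in 30 mM PIPES, 150 mM NaCl, pH 6.8. Initial velocity was compared with an inhibitor-free control; remaining activity is vi/v0.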

The nature of series [5]: Cytotoxicity against African green monkey Vero cells measured after 48 hrs by neutral red assay. Type of series: toxicity, cell-based. To be noted: African green monkey (Chlorocebus sabaeus). In short, it runs like this: as §2
A short description of series [6]: Inhibition of Staphylococcus aureus FabI using t-o-NAC-thioester as substrate by spectrophometric method.
Series [7] relates to Mycobacterium tuberculosis. In words: Antimycobacterial activity against Mycobacterium tuberculosis H37Rv ATCC 27294 measured after 10 days by broth dilution method. Format: functional. Particulars: H37Rv ATCC 27294, 240 h. (In broth dilution the organism is exposed to a series of concentrations in liquid medium.)
Series [8] concerns Mycobacterium tuberculosis. In words: Antimycobacterial activity against Mycobacterium tuberculosis isolate 51 measured after 5 days by MTT dye based two-fold microdilution method. Format: functional. Particulars: isolate 51, 120 h. In short, it runs like this: as §1
Series [9] relates to Mycobacterium tuberculosis. In words: Antimycobacterial activity against Mycobacterium tuberculosis isolate 164 measured after 5 days by MTT dye based two-fold microdilution method. Format: functional. To be noted: isolate 164, 120 h. In short, it runs like this:
as §1

The test system of series [10] is Mycobacterium tuberculosis. Description: Antimycobacterial activity against Mycobacterium tuberculosis isolate 304 measured after 5 days by MTT dye based two-fold microdilution method. Format: functional. Particulars: isolate 304, 120 h. In short, it runs like this:
as §1

Series [11] relates to Mycobacterium tuberculosis. Description: Antimycobacterial activity against Mycobacterium tuberculosis isolate 598 measured after 5 days by MTT dye based two-fold microdilution method. Format: functional. To be noted: isolate 598, 120 h. The gist of the method:
as §1

The structures appear in SMILES notation. In brackets after ≈: the same amount, converted by molar mass.

Broadly, the MIC is the smallest concentration in the dilution series that meets the test's criterion for growth inhibition. In turn, `CCCCCCCCc1cnnn1CC(=O)OCC` had an MIC in [1] of 93 µM (≈ 24.9 µg/mL). Moreover, the Activity result in [2] is “Non-Toxic”.

Turning to `CCCCCCCCCCc1cn(CCCC(=O)OCC)nn1`, the MIC in [1] was 309 µM (≈ 100 µg/mL). Also, the Activity result in [2] is “Non-Toxic”.

With `CCCCCCCCn1cc(C(=O)OC)nn1`, 52 µM (≈ 12.4 µg/mL) was the least that counted as inhibitory in series [1] (MIC). In addition, the Activity result in series [2] is given as “Non-Toxic”.

A word on the IC50: it is the concentration needed to halve the response being measured. In the case of `CCCCCCCCCCc1cn(CC(=O)OCC)nn1`, in series [3], the selectivity ratio is over 10. The MIC in [1] came out at 1.7 µM (≈ 0.502 µg/mL). Moreover, the Activity in series [4] was determined as 99.3%. In [5], this compound returned a 50% inhibitory concentration (IC50) at 48 h of over 16.1 µM.

`CCCCCCCCc1cn(CCC(=O)OCC)nn1` came in with an MIC in series [1] of 22 µM (≈ 6.19 µg/mL). In addition, in series [2], the Activity result was “Non-Toxic”.

`CCCCCCCCCCn1cc(C(=O)OC)nn1` came in with an MIC in [1] of 23 µM (≈ 6.15 µg/mL). In series [2], the Activity result is listed as “Non-Toxic”.

As for `CCCCCCCC/C=C\CCCCCCCC(=O)O` [OLEIC ACID], the IC50 in series [6] amounted to 40 µM.

For the compound `CCCCCCCCCCc1cn(CCCCC(=O)OCC)nn1`, the MIC in [1] came to 37 µM (≈ 12.5 µg/mL). Moreover, in series [2], the Activity result is recorded as “Non-Toxic”.

Regarding `CCCCCCCCc1cn(CCCCC(=O)OCC)nn1`, the MIC in [1] was determined as 40 µM (≈ 12.4 µg/mL). The Activity result in [2] is listed as “Non-Toxic”.

In turn, `CCCCCCCCCCn1cc(CO)nn1` returned an MIC in series [1] of 209 µM (≈ 50 µg/mL). In addition, the Activity entry in series [2] is given as “Non-Toxic”.

In turn, `CCCCCc1cn(CC(=O)OCC)nn1` had a minimum inhibitory concentration (MIC) in series [1] of 111 µM (≈ 25 µg/mL). The Activity in [4] was 73.2%; in series [2], “Non-Toxic”.

Regarding `CCCCCCCCn1cc(CO)nn1`, the MIC in series [1] stood at 473 µM (≈ 99.9 µg/mL). The Activity result in series [2] is on record as “Non-Toxic”.

Turning to `CCCCCCCCCCO` [DECANOL], inhibition of growth in [7] (MIC) required 800 µM.

In turn, `CCCc1cn(CC(=O)OCC)nn1` registered a minimal inhibitory concentration (MIC) in series [1] of 505 µM (≈ 99.6 µg/mL). The Activity in series [4] was 69%; in [2] it was “Non-Toxic”.

`CCCCCc1cn(CCCCC(=O)OCC)nn1` gave an MIC in series [1] of 23 µM (≈ 6.15 µg/mL). Further, in series [2], the Activity result is “Non-Toxic”.

Compound `CCCCCC/C=C\CCCCCCCC(=O)O` [PALMITOLEIC ACID] registered an IC50 in series [6] of 40 µM.

Compound `CCCCC/C=C\C/C=C\C/C=C\C/C=C\CCCC(=O)O` [ARACHIDONIC ACID] yielded a half-maximal inhibitory concentration (IC50) in series [6] of 40 µM.

`CC/C=C\C/C=C\C/C=C\CCCCCCCC(=O)O` [LINOLENIC ACID] returned a half-maximal inhibitory concentration (IC50) in series [6] of 40 µM.

In turn, `CCCCCCCCn1cc(C(=O)O)nn1` displayed a minimum inhibitory concentration (MIC) in series [1] of 14 µM (≈ 3.15 µg/mL). Besides, the Activity entry in series [2] is reported as “Non-Toxic”.

In turn, `CCCCCCCCCCCCCn1cc(C(=O)OC)nn1` showed an MIC in series [1] of 323 µM (≈ 100 µg/mL). The Activity entry in [2] was “Non-Toxic”.

As to `CCCCCCCCCCCCO` [DODECANOL], the minimum inhibitory concentration (MIC) in series [7] was found to be 5 µg/mL.

Regarding `CCCCCc1cn(CCCC(=O)OCC)nn1`, the lowest concentration to inhibit growth in [1] (MIC) was 12 µM (≈ 3.04 µg/mL). Moreover, the Activity entry in series [2] is “Non-Toxic”.

Consider `CCCCCCCCc1cn(CCCC(=O)OCC)nn1`, for which, in series [1], the MIC stood at 21 µM (≈ 6.2 µg/mL). Besides, in series [2], the Activity result is given as “Non-Toxic”.

As to `CCCCCc1cn(CCCCCC(=O)OCC)nn1`, in [1], the minimum inhibitory concentration (MIC) was 22 µM (≈ 6.19 µg/mL). The Activity entry in [2] is on record as “Non-Toxic”.

Take `CCCCCCCCc1cn(CC(=O)OCC)nn1`: the minimum inhibitory concentration (MIC) in series [8] was 0.45 µM (≈ 0.12 µg/mL); in series [1], 1.9 µM (≈ 0.508 µg/mL); in [9], 1.9 µM (≈ 0.508 µg/mL); in series [10], 1.9 µM (≈ 0.508 µg/mL); in series [11], 1.9 µM (≈ 0.508 µg/mL). Moreover, the selectivity ratio in series [3] is over 10. For the same compound, the Activity in series [4] turned out to be 90.1%. The compound also gave an IC50 at 48 h in series [5] of over 17.8 µM.

On to `CCCCCCCCCCCCCCCc1cn(CC(=O)OCC)nn1`, for which 17 µM (≈ 6.21 µg/mL) was the least that counted as inhibitory in [1] (MIC). Also, the Activity result in [2] is “Non-Toxic”.

As to `CCCCCCCCCCCCCCO` [MYRISTYL ALCOHOL], the MIC in [7] is 5 µg/mL.

The compound `CCCCCCCCCCCCCn1cc(CO)nn1` displayed an MIC in [1] of 44 µM (≈ 12.4 µg/mL). In addition, the Activity entry in series [2] is recorded as “Non-Toxic”.

`CCCCCCCCCCn1cc(C(=O)O)nn1` gave an MIC in series [1] of 20 µM (≈ 5.07 µg/mL). The Activity result in series [2] is listed as “Non-Toxic”.

The compound `CCCCC/C=C\C/C=C\CCCCCCCC(=O)O` [LINOLEIC ACID] yielded a half-inhibitory concentration (IC50) in series [6] of 40 µM.

The compound `CCCCCCCCc1cn(CCCCCC(=O)OCC)nn1` yielded an MIC in series [1] of 309 µM (≈ 100 µg/mL). The Activity result in series [2] is on record as “Non-Toxic”.

The compound `CCCc1cn(CCCCCC(=O)OCC)nn1` displayed a minimal inhibitory concentration (MIC) in series [1] of 394 µM (≈ 99.8 µg/mL). Besides, in series [2], the Activity result is given as “Non-Toxic”.

In turn, `CCCCCCCCCCc1cnnn1CC(=O)OCC` had a minimal inhibitory concentration (MIC) in [1] of 84 µM (≈ 24.8 µg/mL). The Activity entry in [2] is reported as “Non-Toxic”.

Compound `CCCCCCCCCCc1cn(CCC(=O)OCC)nn1` displayed a minimal inhibitory concentration (MIC) in [1] of 20 µM (≈ 6.19 µg/mL). For the same compound, the Activity result in series [2] was “Non-Toxic”.

In the case of `CCCCCCCCCCCCCc1cn(CC(=O)OCC)nn1`, in series [1], the MIC stood at 296 µM (≈ 99.9 µg/mL). The Activity result in series [2] is recorded as “Non-Toxic”.

In turn, `COc1cccc2c1C(=O)c1c(O)c3c(c(O)c1C2=O)C[C@@](O)(C(=O)CO)C[C@@H]3O[C@H]1C[C@H](N)[C@H](O)[C@H](C)O1` [DOXORUBICIN] had a half-inhibitory concentration (IC50) at 48 h in series [5] of 14 µM.

In the case of `CCCCCCCCCCCCCCCCO` [CETYL ALCOHOL], inhibition of growth in [7] (MIC) required 5 µg/mL.
